T cruzi inh: blocks replication of Trypanosoma cruzi; T. cruzi beta-gal in NIH3T3, luminescence, 90 h; inhibition, % (no concentration beside the values); actives 1.4% (n = 300,000); AID 1885;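 active = mean inhibition across valid replicates above about 55%, limit read from the data; inconclusive = mean below that limit but half or more replicates reach it; inactive = mean below it, under half of replicates reach it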;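 note: signal also drops with host cell toxicity which is not excluded here; 0% = plate median of DMSO wells and 100% = zero luminescence signal; higher percent means less beta-gal luminescence so fewer parasites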
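compound dosing = single 50 nL compound addition per well in DMSO | material = NIH/3T3 host cells with β-galactosidase reporter T. cruzi | input = 5,000 host fibroblasts per well | timing = ≥90 h infection period, 3 h prior cell attachment | read-out basis = percent inhibition of parasite-derived β-gal signal | detection = GalScreen β-gal luminescence, detergent lysis, 60 min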
Lmaj promast: Leishmania major promastigote growth inhibition; Leishmania major promastigotes, resazurin fluorescence viability; inhibition, % at 10 µM; actives 9% (n = 200,000); in the data active = inhibition above about 50%;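 note: promastigotes grown with compound for 44 hours at 28 °C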
SKKanGAS inh: SKKanGAS growth inhibition | AID 1662 | actives 1.3% (n = 300,000) | S. pyogenes SKKanGAS, kanamycin growth, BacTiter-Glo, 6 h | inhibition, % at 7.5 µM;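 active = mean replicate score, as percent of positive control median, at least 50; inconclusive = mean below 50 but one replicate at or above 50; inactive = mean and every replicate below 50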;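 note: strain carries kanamycin resistance gene driven by streptokinase promoter and grows in 40 µg/ml kanamycin; loss of luminescence reflects streptokinase promoter inhibition or plain growth inhibition; 0% = median of DMSO wells and 100% = positive control at its reference dose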
CSC inhib: cancer stem cell inhibition | actives 1.1% (n = 300,000) | inhibition, % at 7.5 µM | cancer stem cell-like cells viability, luminescence; in the data active = inhibition above about 75%; inconclusive = no clear call, values can overlap the other calls; tested in HMLE shEcad cells
Mdm2-MdmX inh: inhibitors of human Mdm2/MdmX interaction; O15151+Q00987; SaOS-2 split-luciferase Mdm2/MdmX complementation, luminescence; inhibition, % at 8 µM; actives 3% (n = 330,000);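 active = inhibition of at least 50% at 8 µM in the primary screen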
Target sequence (O15151 whole entry, looked up): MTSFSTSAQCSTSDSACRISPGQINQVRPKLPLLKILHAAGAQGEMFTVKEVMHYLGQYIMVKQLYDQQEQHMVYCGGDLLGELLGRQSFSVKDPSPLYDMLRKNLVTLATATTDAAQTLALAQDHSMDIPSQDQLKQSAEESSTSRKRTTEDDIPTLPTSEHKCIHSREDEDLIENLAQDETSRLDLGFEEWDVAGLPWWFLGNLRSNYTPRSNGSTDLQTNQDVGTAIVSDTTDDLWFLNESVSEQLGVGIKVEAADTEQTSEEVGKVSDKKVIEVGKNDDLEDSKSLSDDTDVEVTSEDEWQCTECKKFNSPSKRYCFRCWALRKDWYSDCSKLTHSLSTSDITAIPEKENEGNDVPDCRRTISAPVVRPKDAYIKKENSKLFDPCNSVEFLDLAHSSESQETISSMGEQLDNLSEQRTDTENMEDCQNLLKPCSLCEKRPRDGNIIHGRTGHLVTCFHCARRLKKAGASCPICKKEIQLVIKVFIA
Target sequence (Q00987 whole entry, looked up): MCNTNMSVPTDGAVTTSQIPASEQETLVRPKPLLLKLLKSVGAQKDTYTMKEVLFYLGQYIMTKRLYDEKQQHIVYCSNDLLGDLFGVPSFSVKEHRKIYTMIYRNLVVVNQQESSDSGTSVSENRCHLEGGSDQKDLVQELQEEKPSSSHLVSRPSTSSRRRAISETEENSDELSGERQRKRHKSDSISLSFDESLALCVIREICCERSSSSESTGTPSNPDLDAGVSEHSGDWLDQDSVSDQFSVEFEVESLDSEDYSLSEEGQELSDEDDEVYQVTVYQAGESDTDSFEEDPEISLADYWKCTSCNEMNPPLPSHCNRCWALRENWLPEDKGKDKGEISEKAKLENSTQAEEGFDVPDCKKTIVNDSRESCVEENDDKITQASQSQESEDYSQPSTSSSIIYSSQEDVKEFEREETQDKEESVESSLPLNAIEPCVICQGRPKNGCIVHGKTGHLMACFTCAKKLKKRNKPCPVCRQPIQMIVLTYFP
Beta apoptosis: beta cell apoptosis inhibition. AID 435005. protection from apoptosis, % (no concentration beside the values). INS-1E cytokine-induced death, ATP luminescence, 48 h; percent of positive-control rescue, neutral wells zero. actives 0.8% (n = 300,000);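 active = Every replicate reaches about 75%, or at least half do and their mean reaches it too, limit read from the data; inconclusive = At least half of replicates reach the limit but their mean does not; inactive = Under half of replicates reach the limit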;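 note: 0% = cytokine-treated negative control wells and 100% = positive control rescue; higher means more ATP so stronger rescue from cytokine killing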
Numbers without * were called inactive; ? = inconclusive; / = no result shown. Rows were chosen to be rich in hits. Some 9.4% of all compounds tested hit in one or more screens of this group.

SMILES | T cruzi inh | Lmaj promast | SKKanGAS inh | CSC inhib | Mdm2-MdmX inh | Beta apoptosis
COc1cccc(NC(=O)Cn2c(=O)oc3cc(S(=O)(=O)N4CCCC4)ccc32)c1 | -7 | / | 6 | -1 | -34 | -2
CCN(CC)c1ccc(/C=C2\C(=N)N3N=C(CC(=O)N4CCOCC4)SC3=NC2=O)cc1 | 1 | / | 12 | -20 | 11 | -2
O=C(/C=C1\NC2(CCCC2)Cc2ccccc21)C(=O)N/N=C/c1ccccc1O | 51 | 99* | 96* | / | 45 | /
CCOC(=O)c1cc2c(N)c(C(=O)c3ccc(Br)cc3)sc2[nH]c1=O | -9 | 1 | 24 | 10 | 29 | -4
Cc1ccc(C(c2nnnn2C2CCCC2)N2CCN(c3nc4ccccc4s3)CC2)cc1 (stereo unspecified) | 47 | 95* | 10 | -3 | 22 | -1
O=S(=O)(NCC(c1ccco1)N1CCN(c2ccc(F)cc2)CC1)c1ccc(F)cc1 (stereo unspecified) | 0 | 75* | 8 | -4 | -10 | 7
Cc1ccc(S(=O)(=O)CCC(=O)OCC(=O)N(Cc2ccccc2)C(C)C)cc1 | -10 | / | -3 | -4 | 15 | -8
O=C(Nc1ccc2c(c1)OCO2)c1ccccn1 | / | / | / | / | -57 | 11
C=CCn1c(SCc2ccc(OC)cc2)nnc1-c1cccnc1 | -11 | -2 | -5 | -8 | -10 | -1
COc1ccc(Cn2nc(-c3ccccc3)c(N3CCCCC3)cc2=O)cc1 | 38 | 22 | -1 | 62 | 6 | 5
O=C(C1CC(c2ccc(F)cc2)=NO1)N1CCN(Cc2ccccc2)CC1 (stereo unspecified) | 11 | 89* | -3 | -8 | 7 | 0
COc1ccc(N(C(=O)C(C)C)S(=O)(=O)c2cccs2)cc1 | -11 | 80* | 4 | / | 20 | /
CCOc1cc(CN2CCCC(C(=O)c3cccc(C(F)(F)F)c3)C2)ccc1O (stereo unspecified) | 35 | 54* | -9 | 49 | 7 | 2
O=C(NC(=S)N1CCCC(C(F)(F)F)C1)c1ccc(F)cc1 (stereo unspecified) | -5 | / | 10 | -5 | -10 | -4
CC1CCCN(C(=O)COC(=O)CNC(=O)c2sc3ccccc3c2Cl)C1 (stereo unspecified) | / | / | / | -12 | 3 | -4
Cc1ccccc1OCCC(=O)Nc1ccc(F)c(Cl)c1 | -16 | 68* | 2 | 11 | 26 | 0
CCCC(=O)Nc1nc2ccc(OCC)cc2s1 | 34 | 15 | -8 | 12 | -89 | 1
C(#Cc1ccccc1)C[N+]1(CC#Cc2ccccc2)CCCCC1 | 66* | 100* | -12 | 2 | 20 | /
O=[N+]([O-])c1ccccc1NCCNc1ncc(C(F)(F)F)cc1Cl | 21 | -3 | 52* | 5 | -68 | 3
Cc1nn(-c2ccccc2)nc1C(=O)c1c(C)[nH]n(-c2ccccc2)c1=O | -29 | / | 61* | 37 | -24 | -4
O=C(N/N=C/c1c[nH]c2ccccc12)c1ccc(Cl)cc1 | 1 | / | -3 | 6 | -2 | /
COc1ccc(OC)c(S(=O)(=O)Nc2ccc(F)cc2)c1 | -13 | 4 | 14 | -5 | 14 | -4
O=C(Oc1c(CN2CCOCC2)cc(Cl)c2cccnc12)c1ccccc1 | 38 | 100* | 12 | 12 | 47 | ?
O=C(Nc1ccc(Cl)c(Cl)c1)N1CC=CCC1 | 9 | 85* | 2 | 1 | -72 | 1
COc1ccc(S(=O)(=O)Nc2ccccc2C)cc1 | -11 | 5 | -4 | 21 | 29 | 1
SMILES | T cruzi inh | Lmaj promast | SKKanGAS inh | CSC inhib | Mdm2-MdmX inh | Beta apoptosis
c1ccc2c(Cn3ccnc3)c[nH]c2c1 | 45 | 35 | 3 | -6 | 14 | -4
COc1ccccc1C(=O)O/N=C(\N)c1ccccn1 | 5 | / | 4 | 12 | 38 | 9
COc1ccc(NC2=NC(=S)N(c3ccccc3C)C23CCCCC3)cc1 | -1 | 11 | -1 | -20 | 10 | 3
COc1cc(CN2CCC(C(=O)N3CCCC(C)C3)CC2)cc(Br)c1O (stereo unspecified) | -12 | 76* | -3 | 4 | 13 | -2
COc1ccc(-c2cc(C(=O)O)c3sc(N4CCCCC4)nc3n2)cc1OC | -6 | 52* | 11 | -3 | 5 | -3
O=C(Cc1ccc2c(c1)OCCO2)Nc1cc(Cl)ccc1N1CCOCC1 | / | / | / | / | 5 | /
C/C(CC(=O)NC1CCCCC1)=N\NC(=O)Cc1ccc(-c2ccccc2)cc1 | 19 | 6 | 12 | -3 | 23 | -6
O=C(COC(=O)c1ccc(S(=O)(=O)N2CCOCC2)cc1)NCc1cccs1 | 8 | -4 | 5 | 2 | -2 | 2
Cc1ccc(NC(=S)N(CCCN2CCOCC2)Cc2cccnc2)cc1C | 68* | 64* | 0 | -14 | 0 | -9
Cc1cccc(/C=C2\Sc3ccc(C(=O)N4CCC(C)CC4)cc3N(C)C2=O)c1 | 11 | / | 76* | 30 | 21 | 8
O=C1C(=O)N(Cc2cccnc2)C(c2cccc(Br)c2)/C1=C(/O)c1ccc2c(c1)OCO2 (stereo unspecified) | 2 | / | 9 | 5 | -22 | -3
O=C(Nc1ccc(OC(=O)c2cccnc2)cc1)c1cccnc1 | -19 | 0 | -2 | -7 | 6 | -5
Cc1cccc(OCC(=O)NCCNC(=O)c2ccccn2)c1 | 1 | / | 4 | / | 12 | -3
O=C(Nc1cc(Sc2nc3ccccc3s2)cc([N+](=O)[O-])c1)c1ccccc1 | 56* | 100* | 0 | 50 | 46 | 13
CC1CN(C2CCN(C(=O)COc3ccc(Cl)cc3)CC2)CC(C)O1 (stereo unspecified) | 17 | 92* | 2 | -10 | 25 | -9
Cc1cc2cc3c(cc2nc1SCC(=O)Nc1nc(C)c(C)s1)OCO3 | 2 | 83* | -7 | -9 | 39 | -6
CC(C)(C)OC(=O)N1CCC(C(=O)N[C@H](C(=O)O)c2ccccc2)(c2ccccc2)CC1 | 1 | / | 2 | 1 | 7 | -5
COc1ccc(C2CC(c3c(-c4ccccc4)c4cc(Cl)ccc4[nH]c3=O)=NN2C(=O)CCC(=O)O)cc1 (stereo unspecified) | -7 | -7 | 4 | 2 | 2 | -7
O=C(N/N=C/c1ccccc1)c1sccc1OCc1ccc(F)cc1 | 0 | 92* | -1 | / | 19 | -4
O=C(CSc1nc2ccccc2c(=O)n1-c1ccccc1)N1CCc2ccccc2C1 | 26 | 15 | -15 | 68 | 24 | 100*
COc1ccc(CN2CCC(C(=O)N3CCCC(C)C3)CC2)cc1OC (stereo unspecified) | 9 | -7 | -5 | -5 | 19 | -4
CC(C)(C)c1cc(-c2csc(Nc3ccccc3)[n+]2Cc2ccc(C(=O)O)cc2)cc(C(C)(C)C)c1O | -17 | / | 115* | 60 | 14 | 6

High-throughput results deposited in PubChem BioAssay by several laboratories.
